Ecoli WT expand – growth inhibitors of wild-type E. coli, primary screen, strain BW25113, expanded library, OD600 | AID 710, 2007 | growth inhibition, % at 100 µM | OD600 absorbance | 98,000 tested, 0.15% active;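 active = growth inhibition above about 50% at one test dose, limit read from the data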;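 note: growth measured after 20 h incubation at 37 °C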
BAP1 block – inhibitors of BAP1 deubiquitinase, primary screen, biochemical, Ub-AMC fluorescence, kinetic. Ubiquitin carboxyl-terminal hydrolase BAP1 (Homo sapiens), Q92560. recombinant BAP1, Ub-AMC hydrolysis fluorescence kinetic; hits give low values. calls only at 20 µM. 72,000 tested, 0.48% active. AID 436, 2006;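 active = activity remaining at or below 50% of control, provided the compound also passes the data quality filters; inactive = the rest, including low values that fail the filters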
Hsp90 inh – tumor Hsp90 inhibitors, primary screen, cell lysate, fluorescence polarization, NCI-N417 lysate; Cy3B-geldanamycin FP displacement; 64,000 tested, 0.35% active; inhibition, % at 30 µM; Heat shock protein HSP 90-alpha (Homo sapiens), P07900; AID 429, 2006;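 active = inhibition above 50%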
M1 antag – antagonists of rat M1 muscarinic receptor; 64,000 tested, 3.4% active; AID 628, 2007; CHO-M1 cells, Fluo-4 calcium, ACh EC80 antagonist mode; hits give low values; Muscarinic acetylcholine receptor M1 (Rattus norvegicus), P08482; B-score at 10 µM;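 active = calcium fluorescence response, raw or row-and-column corrected B-score, differing from the plate sample mean either way at a set confidence level, mostly lower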
Target sequence (P08482 whole entry, looked up): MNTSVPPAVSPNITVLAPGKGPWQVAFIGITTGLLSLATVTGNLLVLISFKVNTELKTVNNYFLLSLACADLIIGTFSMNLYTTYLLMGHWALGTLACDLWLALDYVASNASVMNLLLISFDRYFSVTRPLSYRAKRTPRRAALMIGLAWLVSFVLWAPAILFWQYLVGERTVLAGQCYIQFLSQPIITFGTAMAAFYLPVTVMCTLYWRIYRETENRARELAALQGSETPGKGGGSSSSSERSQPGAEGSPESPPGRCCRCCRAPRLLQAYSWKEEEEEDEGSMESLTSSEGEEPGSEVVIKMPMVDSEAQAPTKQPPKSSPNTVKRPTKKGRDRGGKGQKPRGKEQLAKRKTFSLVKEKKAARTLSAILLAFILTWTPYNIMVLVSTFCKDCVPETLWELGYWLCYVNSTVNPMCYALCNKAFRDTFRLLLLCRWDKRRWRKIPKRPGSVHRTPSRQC
M1 agonist – M1 muscarinic receptor agonists, primary screen, CHO-M1 cells, Fluo-4 calcium, agonist mode; Muscarinic acetylcholine receptor M1; Fluo-4 calcium fluorescence; hits give high values; B-score at 10 µM; 64,000 tested, 3% active; AID 626, 2007;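 active = fluorescence rise, raw or as B-score row- and column-corrected plate score, outside the 99.7% band of its plate's samples, either direction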
tolC growth inh – growth inhibitors of E. coli tolC mutant, primary screen, strain BW25113 ΔtolC::kan, 384-well; OD615; growth inhibition, % at 10 µM (by protocol); 65,000 tested, 2.2% active; AID 573, 2007;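 active = growth inhibition at or above a cutoff equal to the mean over every tested compound plus 3 SD, cut at about 60% in these data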;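 note: growth measured after 20 h incubation at 37 °C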
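Material: E. coli BW25113 ΔtolC::kan, tolC deletion mutant strain. Measure: percent growth inhibition. Schedule: 37 °C, 20 h exposure. Doses: single-point testing at 10 µM. Signal: A615 absorbance measurement. Buffer or medium: kanamycin-containing LB broth (50 µg/mL).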
BAP1 inh confirm – BAP1 deubiquitinase inhibitors, hit retest, confirmation, orthogonal assay, biochemical, Ub-ethyl ester substrate, HPLC readout; shares compounds with BAP1 block; purified BAP1, Ub-ethyl ester hydrolysis; hits give low values; % of control activity, % at 20 µM; 310 tested, 8% active; AID 753, 2007;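 active = percent of control activity at or below 60%; inconclusive = HPLC trace unusable from injection failure or solvent front hiding peaks; inactive = the rest, plus ubiquitin peak ratio over a set limit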
Hits are given with their value. Rows were chosen to be rich in hits. Some 5.1% of all compounds tested hit in one or more screens of this group.

Screening O=C(Nc1ccc(N2CCN(C(=O)c3ccco3)CC2)c(Cl)c1)c1c(F)c(F)c(F)c(F)c1F returned Ecoli WT expand inactive, BAP1 block active, Hsp90 inh inactive, M1 antag inactive, M1 agonist inactive, tolC growth inh 77.3 and BAP1 inh confirm inconclusive.
`COc1ccc(F)cc1S(=O)(=O)N1CCN(Cc2ccc3c(c2)OCO3)CC1` gave Ecoli WT expand inactive, BAP1 block inactive, Hsp90 inh inactive, M1 antag inactive, M1 agonist inactive and tolC growth inh inactive.
Screening Cc1ccccc1N1CCN(Cc2c(C#N)c3ccccc3n2C)CC1 returned Ecoli WT expand inactive, BAP1 block active, Hsp90 inh inactive, M1 antag inactive, M1 agonist inactive, tolC growth inh inactive and BAP1 inh confirm inactive.
`OC1(c2cccc(C(F)(F)F)c2)CCN(c2ncnc3c2[nH]c2ccc(F)cc23)CC1` gave Ecoli WT expand inactive, BAP1 block inactive, Hsp90 inh inactive, M1 antag inactive, M1 agonist inactive and tolC growth inh 100.
COc1ccc(NC(=O)c2ccc(N3C(=O)CCC3=O)cc2)c2ccccc12 was read as BAP1 block inactive.
Cc1nnc(NC(=O)c2ccc(S(=O)(=O)N(C)Cc3ccccc3)cc2)o1 was read as Ecoli WT expand inactive, BAP1 block inactive, Hsp90 inh inactive, M1 antag inactive, M1 agonist inactive and tolC growth inh 74.
For CCOC(=O)c1cnn(-c2nc3sc4c(c3c(=O)[nH]2)CCCC4)c1N the results were Hsp90 inh inactive, M1 antag inactive, M1 agonist inactive and tolC growth inh 93.5.
Screening CCOC(=O)Cc1c(C)nc2c(-c3cccc(Br)c3)c[nH]n2c1=O returned Ecoli WT expand inactive, Hsp90 inh inactive, M1 antag inactive, M1 agonist inactive and tolC growth inh 100.
COc1cc2ccccc2cc1C(=O)Nc1ccc(F)cc1 was read as BAP1 block inactive.
Screening CCOc1ccc(C2C(C(=O)OC3CCCC3)=C(C)NC3=C2C(=O)CC(c2ccc(OC)cc2)C3)cc1OC (stereo not given) returned BAP1 block inactive.
Screening O=C(c1ccc(F)cc1)N1CCN(Cc2ccc3c(c2)OCO3)CC1 returned BAP1 block inactive.
FC(F)(F)COc1nc(Nc2ccccc2)nc(OCC(F)(F)F)n1 was read as BAP1 block inactive.
For CC(=O)Oc1ccc(N2C(=O)c3ccc(C(=O)Oc4ccccc4)cc3C2=O)cc1 the results were BAP1 block inactive.
CC(C)OC(=O)c1cccnc1SCc1cc(=O)n2ccccc2n1 was read as Ecoli WT expand inactive, BAP1 block active, Hsp90 inh inactive, M1 antag inactive, M1 agonist inactive, tolC growth inh inactive and BAP1 inh confirm inactive.
COCCN=C1Sc2nc3ccc(C)cc3cc2CN1Cc1ccco1 was read as Ecoli WT expand inactive.
Screening COc1cccc(C2=CC(c3ccccc3)n3nnnc3N2)c1 (stereo not given) returned Ecoli WT expand inactive, BAP1 block inactive, Hsp90 inh inactive, M1 antag inactive, M1 agonist inactive and tolC growth inh inactive.
Cc1cc(N2CCC(C(=O)Nc3ccc(F)cc3)CC2)nc(-c2ccccc2)n1 was read as Ecoli WT expand inactive, BAP1 block inactive, Hsp90 inh inactive, M1 antag inactive, M1 agonist inactive and tolC growth inh 89.
For Cc1cc(N2CCC(C)CC2)nc(-n2nc(C)cc2C)n1 the results were Ecoli WT expand inactive, BAP1 block inactive, Hsp90 inh inactive, M1 antag inactive, M1 agonist inactive and tolC growth inh 100.0.
For N#CCSc1n[nH]c2nc3c(c(=O)n12)C1(CCCC1)Cc1ccccc1-3 the results were Ecoli WT expand inactive, M1 antag inactive, M1 agonist inactive and tolC growth inh 98.
Screening COC(=O)C1=C(C)NC(=O)CC1c1ccc(Cl)c([N+](=O)[O-])c1 (stereo not given) returned BAP1 block inactive.
For c1ccc(-c2cc(-c3nn4c(-c5ccco5)nnc4s3)c3ccccc3n2)cc1 the results were Ecoli WT expand inactive, BAP1 block active, Hsp90 inh inactive, M1 antag inactive, M1 agonist inactive, tolC growth inh inactive and BAP1 inh confirm inactive.
Screening Cc1ccc2oc(=O)c3cnn(CC(=O)N4CCCc5ccccc54)c3c2c1 returned Ecoli WT expand inactive, BAP1 block inactive, Hsp90 inh inactive, M1 antag 2.1, M1 agonist inactive and tolC growth inh inactive.
COc1ccc(OC)c(NC(=O)C2CCN(c3cc(-c4ccccc4)nc4ncnn34)CC2)c1 was read as Ecoli WT expand inactive, BAP1 block inactive, Hsp90 inh inactive, M1 antag inactive, M1 agonist inactive and tolC growth inh inactive.
`CN(Cc1ccccc1)Cc1nc2c(c(=O)n(C)c(=O)n2C)n1CCCc1ccccc1` gave Ecoli WT expand inactive, BAP1 block inactive, Hsp90 inh inactive, M1 antag inactive, M1 agonist inactive and tolC growth inh 100.
Screening COC(=O)c1[nH]c2cc(OC)ccc2c1NC(=O)CCN1CCN(c2ccccc2)CC1 returned Ecoli WT expand inactive.
`O=C(Nc1nc(-c2ccc3c(c2)OCO3)cs1)C1COc2ccccc2O1` (stereo not given) gave Ecoli WT expand inactive, BAP1 block inactive, Hsp90 inh 91.1, M1 antag inactive, M1 agonist inactive and tolC growth inh inactive.
`CCOC(=O)CCc1c(C)nc2cc(-c3ccccc3OC)[nH]n2c1=O` gave Ecoli WT expand inactive, BAP1 block inactive, Hsp90 inh inactive, M1 antag 2.1, M1 agonist inactive and tolC growth inh inactive.
c1ccc2c(c1)nc(N1CCN(C3CCCCC3)CC1)c1nnnn12 was read as Ecoli WT expand inactive, BAP1 block inactive, Hsp90 inh inactive, M1 antag inactive, M1 agonist inactive and tolC growth inh inactive.
For CCOC(=O)c1cnc2ccc(OCC)cc2c1N1CCN(c2ccccc2)CC1 the results were Ecoli WT expand inactive.
`Cc1ccc(C(=O)N2CCN(c3cccc(Cl)c3)CC2)cc1C` gave Ecoli WT expand inactive, BAP1 block inactive, Hsp90 inh inactive, M1 antag inactive, M1 agonist inactive and tolC growth inh 68.
CCCCCC(=O)NC(=S)Nc1ccc(N2CCCCC2)c(Cl)c1 was read as Ecoli WT expand inactive.
For COc1ccc(NC(=O)C2CCN(c3cc(C)nc(-c4ccccc4)n3)CC2)cc1 the results were Ecoli WT expand inactive, BAP1 block inactive, Hsp90 inh inactive, M1 antag inactive, M1 agonist inactive and tolC growth inh inactive.

Bioassay records deposited in PubChem BioAssay by several laboratories.
